Test results reported in ChEMBL document CHEMBL1287802, “Convergent synthesis of fluorescence-labeled probes of Annonaceous acetogenins and visualization of their cell distribution” (Bioorg Med Chem, 2010).
The source made the active and inactive calls.

Experiments:
[1] = Growth inhibition of human HBC4 cells after 48 hrs by sulforhodamine B assay; assay type: functional; details: HBC4, 48 h
Summary of the method: (§1)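 Tested in the JFCR39 panel of 39 human cancer cell lines. Cells were exposed to compound for 48 h, and growth was measured as the change in total cellular protein by sulforhodamine B colorimetry. GI50 (molar concentration for 50% growth inhibition) was calculated by a previously reported method. Fingerprints were plotted as log differences of each line's GI50 from the panel mean.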

[2] = Growth inhibition of human BSY1 cells after 48 hrs by sulforhodamine B assay; assay type: functional; details: BSY-1, 48 h; summary of the method: as §1
[3] = Growth inhibition of human HBC5 cells after 48 hrs by sulforhodamine B assay; assay type: functional; details: HBC5, 48 h; summary of the method: as §1
[4] = test system: MCF7; assay: Growth inhibition of human MCF7 cells after 48 hrs by sulforhodamine B assay; assay type: functional; details: MCF7, 48 h; summary of the method: as §1
[5] = Growth inhibition of human MDA-MB-23 cells after 48 hrs by sulforhodamine B assay; assay type: functional; details: MDA-MB-23, 48 h, read-out: pGI50 (converted); summary of the method: as §1
[6] = test system: U-251; assay: Growth inhibition of human U251 cells after 48 hrs by sulforhodamine B assay; assay type: functional; details: U-251, 48 h; summary of the method: as §1
[7] = test system: SF-268; assay: Growth inhibition of human SF268 cells after 48 hrs by sulforhodamine B assay; assay type: functional; details: SF-268, 48 h; summary of the method: as §1
[8] = test system: SF-295; assay: Growth inhibition of human SF295 cells after 48 hrs by sulforhodamine B assay; assay type: functional; details: SF-295, 48 h; summary of the method: as §1
[9] = test system: SF-539; assay: Growth inhibition of human SF539 cells after 48 hrs by sulforhodamine B assay; assay type: functional; details: SF-539, 48 h; summary of the method: as §1
[10] = test system: SNB-75; assay: Growth inhibition of human SNB75 cells after 48 hrs by sulforhodamine B assay; assay type: functional; details: SNB-75, 48 h; summary of the method: as §1
[11] = test system: SNB-78; assay: Growth inhibition of human SNB78 cells after 48 hrs by sulforhodamine B assay; assay type: functional; details: SNB-78, 48 h; summary of the method: as §1
[12] = test system: HCC 2998; assay: Growth inhibition of human HCC2998 cells after 48 hrs by sulforhodamine B assay; assay type: functional; details: HCC 2998, 48 h, read-out: pGI50 (converted); summary of the method: as §1
[13] = test system: KM12; assay: Growth inhibition of human KM12 cells after 48 hrs by sulforhodamine B assay; assay type: functional; details: KM12, 48 h; summary of the method: as §1
[14] = test system: HT-29; assay: Growth inhibition of human HT-29 cells after 48 hrs by sulforhodamine B assay; assay type: functional; details: HT-29, 48 h; summary of the method: as §1
[15] = test system: NCI-H23; assay: Growth inhibition of human NCI-H23 cells after 48 hrs by sulforhodamine B assay; assay type: functional; details: NCI-H23, 48 h; summary of the method: as §1
[16] = test system: NCI-H226; assay: Growth inhibition of human NCI-H226 cells after 48 hrs by sulforhodamine B assay; assay type: functional; details: NCI-H226, 48 h; summary of the method: as §1
[17] = test system: NCI-H522; assay: Growth inhibition of human NCI-H522 cells after 48 hrs by sulforhodamine B assay; assay type: functional; details: NCI-H522, 48 h; summary of the method: as §1
[18] = test system: NCI-H460; assay: Growth inhibition of human NCI-H460 cells after 48 hrs by sulforhodamine B assay; assay type: functional; details: NCI-H460, 48 h; summary of the method: as §1
[19] = test system: A549; assay: Growth inhibition of human A549 cells after 48 hrs by sulforhodamine B assay; assay type: functional; details: A549, 48 h; summary of the method: as §1
[20] = test system: DMS-273; assay: Growth inhibition of human DMS273 cells after 48 hrs by sulforhodamine B assay; assay type: functional; details: DMS-273, 48 h; summary of the method: as §1
[21] = test system: DMS-114; assay: Growth inhibition of human DMS114 cells after 48 hrs by sulforhodamine B assay; assay type: functional; details: DMS-114, 48 h; summary of the method: as §1
[22] = test system: LOX IMVI; assay: Growth inhibition of human LOXIMVI cells after 48 hrs by sulforhodamine B assay; assay type: functional; summary of the method: as §1
[23] = test system: OVCAR-3; assay: Growth inhibition of human OVCAR-3 cells after 48 hrs by sulforhodamine B assay; assay type: functional; details: OVCAR-3, 48 h; summary of the method: as §1
[24] = test system: OVCAR-4; assay: Growth inhibition of human OVCAR4 cells after 48 hrs by sulforhodamine B assay; assay type: functional; details: OVCAR-4, 48 h; summary of the method: as §1
[25] = test system: OVCAR-5; assay: Growth inhibition of human OVCAR5 cells after 48 hrs by sulforhodamine B assay; assay type: functional; details: OVCAR-5, 48 h; summary of the method: as §1
[26] = test system: OVCAR-8; assay: Growth inhibition of human OVCAR8 cells after 48 hrs by sulforhodamine B assay; assay type: functional; details: OVCAR-8, 48 h; summary of the method: as §1
[27] = test system: SK-OV-3; assay: Growth inhibition of human SKOV3 cells after 48 hrs by sulforhodamine B assay; assay type: functional; details: SK-OV-3, 48 h; summary of the method: as §1
[28] = Growth inhibition of human RXF631L cells after 48 hrs by sulforhodamine B assay; assay type: functional; details: RXF 631, 48 h; summary of the method: as §1
[29] = test system: ACHN; assay: Growth inhibition of human ACHN cells after 48 hrs by sulforhodamine B assay; assay type: functional; summary of the method: as §1
[30] = test system: St-4; assay: Growth inhibition of human St-4 cells after 48 hrs by sulforhodamine B assay; assay type: functional; details: St-4, 48 h; summary of the method: as §1
[31] = Growth inhibition of human MKN1 cells after 48 hrs by sulforhodamine B assay; assay type: functional; details: MKN-1, 48 h; summary of the method: as §1
[32] = test system: MKN-7; assay: Growth inhibition of human MKN7 cells after 48 hrs by sulforhodamine B assay; assay type: functional; details: MKN-7, 48 h; summary of the method: as §1
[33] = test system: MKN-28; assay: Growth inhibition of human MKN28 cells after 48 hrs by sulforhodamine B assay; assay type: functional; details: MKN-28, 48 h; summary of the method: as §1
[34] = test system: MKN-45; assay: Growth inhibition of human MKN45 cells after 48 hrs by sulforhodamine B assay; assay type: functional; details: MKN-45, 48 h; summary of the method: as §1
[35] = test system: MKN-74; assay: Growth inhibition of human MKN74 cells after 48 hrs by sulforhodamine B assay; assay type: functional; details: MKN-74, 48 h; summary of the method: as §1
[36] = test system: DU-145; assay: Growth inhibition of human DU145 cells after 48 hrs by sulforhodamine B assay; assay type: functional; details: DU-145, 48 h, read-out: pGI50 (converted); summary of the method: as §1
[37] = test system: PC-3; assay: Growth inhibition of human PC3 cells after 48 hrs by sulforhodamine B assay; assay type: functional; details: PC-3, 48 h; summary of the method: as §1
[38] = test system: HCT-15; assay: Growth inhibition of human HCT15 cells after 48 hrs by sulforhodamine B assay; assay type: functional; details: HCT-15, 48 h; summary of the method: as §1
[39] = test system: HCT-116; assay: Growth inhibition of human HCT116 cells after 48 hrs by sulforhodamine B assay; assay type: functional; details: HCT-116, 48 h; summary of the method: as §1
[40] = biological target: ABC-type oligopeptide transporter ABCB9 (Homo sapiens) (UniProt Q9NP78); assay: Effect on human GFP-tagged TAPL-mediated cellular uptake expressed in CHO-K1 cells assessed as localization to endoplasmic reticulum at 10 uM after 5 hrs using ER-Tracker red staining by confocal laser scanning microscopic analysis; assay type: cell-based
ABC-type oligopeptide transporter ABCB9 (Homo sapiens), sequence (Q9NP78 whole entry): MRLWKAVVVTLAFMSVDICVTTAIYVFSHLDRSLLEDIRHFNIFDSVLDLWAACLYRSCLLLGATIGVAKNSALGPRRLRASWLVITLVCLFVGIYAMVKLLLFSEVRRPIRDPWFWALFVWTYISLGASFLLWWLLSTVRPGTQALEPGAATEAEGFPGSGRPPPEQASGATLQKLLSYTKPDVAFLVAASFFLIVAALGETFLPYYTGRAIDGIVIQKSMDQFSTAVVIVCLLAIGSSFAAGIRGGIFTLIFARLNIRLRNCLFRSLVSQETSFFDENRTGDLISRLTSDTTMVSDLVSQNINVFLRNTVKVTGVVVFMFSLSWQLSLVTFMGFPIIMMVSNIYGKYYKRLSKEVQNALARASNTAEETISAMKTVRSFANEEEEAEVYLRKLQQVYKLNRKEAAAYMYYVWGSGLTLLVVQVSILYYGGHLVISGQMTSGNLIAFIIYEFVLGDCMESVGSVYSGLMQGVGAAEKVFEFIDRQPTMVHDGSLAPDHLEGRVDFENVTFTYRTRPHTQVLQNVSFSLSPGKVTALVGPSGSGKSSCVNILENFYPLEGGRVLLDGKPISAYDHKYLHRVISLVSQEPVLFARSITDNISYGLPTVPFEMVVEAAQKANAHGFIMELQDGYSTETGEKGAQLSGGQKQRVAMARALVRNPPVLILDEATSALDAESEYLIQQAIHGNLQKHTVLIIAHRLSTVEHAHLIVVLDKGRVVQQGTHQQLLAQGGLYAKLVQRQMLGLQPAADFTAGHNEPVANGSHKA
Summary of the method: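 CHO-K1 cells were cultured two days at 37 °C in Ham's F12 with 7% fetal calf serum. They were loaded with 10 µM dansyl probe in medium for 5 h, washed five times, then stained with ER-Tracker Red. Live confocal imaging used 405 nm excitation for dansyl and 559 nm for the tracker, with overlap of signals assessed. Samples were run in duplicate.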

[41] = Cytotoxicity against CHOK1 cells at 10 uM after 24 hrs; assay type: cell-based, Cricetulus griseus; details: chinese hamster, cho-k1, 24 h
Summary of the method: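 CHO-K1 cells were grown two days at 37 °C in Ham's F12 with 7% fetal calf serum in glass-bottomed dishes. They were exposed to 10 µM probe for 5 h, washed, and imaged. Dishes were then incubated a further 24 h. Toxicity was judged by microscopic inspection for desquamated or suspended cells.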

[42] = biological target: ABC-type oligopeptide transporter ABCB9 (Homo sapiens) (UniProt Q9NP78); assay: Effect on human GFP-tagged TAPL-mediated cellular uptake expressed in CHO-K1 cells assessed as localization to lysosome at 10 uM after 5 hrs by confocal laser scanning microscopic analysis

CCCCCCCCCCCC[C@@H](O)[C@H]1CC[C@H]([C@H](O)CCCCCCCCCCCCC2=C[C@H](C)OC2=O)O1 [REL-SOLAMIN]
29.5 µM: GI50 [22]
14.1 µM: GI50 [33]
4.37 µM: GI50 [21]
12.9 µM: GI50 [32]
> 100 µM: GI50 [1] | GI50 [2] | GI50 [3] | GI50 [5] | GI50 [6] | GI50 [7] | GI50 [8] | GI50 [9] | GI50 [10] | GI50 [11] | GI50 [12] | GI50 [13] | GI50 [14] | GI50 [16] | GI50 [18] | GI50 [19] | GI50 [20] | GI50 [23] | GI50 [24] | GI50 [25] | GI50 [26] | GI50 [27] | GI50 [28] | GI50 [29] | GI50 [30] | GI50 [31] | GI50 [34] | GI50 [35] | GI50 [36] | GI50 [37] | GI50 [38] | GI50 [39]
57.5 µM: GI50 [17]
72.4 µM: GI50 [15]
70.8 µM: GI50 [4]

C[C@H]1C=C(CCCCCCCCCCCC[C@@H](O)[C@H]2CC[C@H]([C@H](O)CCCCCCCCCNS(=O)(=O)c3cccc4c(N(C)C)cccc34)O2)C(=O)O1
0.0234 µM: GI50 [21]
29.5 µM: GI50 [16]
inactive: Activity [42]
0.513 µM: GI50 [8]
4.9 µM: GI50 [17]
> 100 µM: GI50 [1] | GI50 [2] | GI50 [3] | GI50 [5] | GI50 [6] | GI50 [7] | GI50 [9] | GI50 [10] | GI50 [11] | GI50 [12] | GI50 [13] | GI50 [14] | GI50 [18] | GI50 [19] | GI50 [20] | GI50 [22] | GI50 [23] | GI50 [24] | GI50 [25] | GI50 [26] | GI50 [27] | GI50 [28] | GI50 [29] | GI50 [30] | GI50 [31] | GI50 [34] | GI50 [36] | GI50 [38]
6.03 µM: GI50 [4]
Non-toxic: Activity [41]
active: Activity [40]
1.55 µM: GI50 [35]
8.91 µM: GI50 [39]
81.3 µM: GI50 [37]
3.47 µM: GI50 [15]
0.0692 µM: GI50 [33]
0.0398 µM: GI50 [32]
